Experimental data as given in article PMC7508885 (SLAS discovery : advancing life sciences R & D, 2020).

What was measured:
[1] = target: T1, P. aeruginosa TyrRS-S (Pseudomonas aeruginosa, UniProt Q9HWP3); assay: ATP:PPi exchange reaction; type: biochemical; details: other substrate (Tyr or ATP) held at 2 mM; enzyme 0.4 μM
[2] = target: T2, P. aeruginosa TyrRS-Z (Pseudomonas aeruginosa, UniProt Q9I5Q3); assay: ATP:PPi exchange reaction; type: biochemical; details: other substrate (Tyr or ATP) held at 2 mM; enzyme 0.4 μM
T2 sequence (Q9I5Q3 whole entry): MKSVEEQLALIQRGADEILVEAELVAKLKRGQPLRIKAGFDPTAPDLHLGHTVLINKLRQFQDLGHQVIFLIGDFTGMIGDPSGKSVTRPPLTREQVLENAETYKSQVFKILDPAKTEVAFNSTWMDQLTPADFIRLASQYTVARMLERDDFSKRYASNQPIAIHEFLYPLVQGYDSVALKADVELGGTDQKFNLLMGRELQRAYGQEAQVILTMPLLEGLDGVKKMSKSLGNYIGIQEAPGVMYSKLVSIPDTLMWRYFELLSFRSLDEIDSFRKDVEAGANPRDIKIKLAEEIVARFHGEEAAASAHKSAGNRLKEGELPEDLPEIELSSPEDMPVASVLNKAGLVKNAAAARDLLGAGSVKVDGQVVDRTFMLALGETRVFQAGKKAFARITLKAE

[3] = tested on: Moraxella catarrhalis (ATCC 25238); assay: Broth microdilution MIC testing; type: cell-based; details: Gram-negative M. catarrhalis
How it was run: (§1)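 Broth microdilution MIC testing following CLSI guideline M7-A7, run against a 10-strain bacterial panel that included E. coli and P. aeruginosa efflux-pump mutants and a hypersensitive P. aeruginosa strain.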

[4] = target: T1, P. aeruginosa TyrRS-S; assay: SPA-based tRNA aminoacylation assay; type: biochemical
[5] = tested on: human embryonic kidney 293 cells (HEK293); assay: In vitro cytotoxicity test; type: cell-based; details: 25-400 μg/mL, 24 h, triplicate
[6] = target: T1, P. aeruginosa TyrRS-S; assay: Binding mode assay; type: biochemical; details: for shift in the IC50 with increasing ATP concentration (competition with ATP): ATP 25-1000 μM, Tyr held constant; for shift in the IC50 with increasing ATP concentration (competition with ATP) / shift in the IC50 with increasing Tyr concentration (competition with Tyr): TyrRS-S 0.05 μM; for shift in the IC50 with increasing Tyr concentration (competition with Tyr): Tyr 25-300 μM, ATP held at 2.5 mM
[7] = tested on: Haemophilus influenzae (ATCC 49766); assay: Broth microdilution MIC testing; type: cell-based; details: Gram-negative respiratory pathogen H. influenzae
How it was run: as §1

[8] = target: T2, P. aeruginosa TyrRS-Z; assay: SPA-based tRNA aminoacylation assay; type: biochemical
[9] = tested on: NIH-3T3 cell line; details: quantitative high-throughput screening; ref PubChem CID 53183345; cited from earlier work
[10] = tested on: HEK-293 cell line; details: quantitative high-throughput screening; ref PubChem CID 53183345; cited from earlier work
[11] = tested on: S. aureus TyrRS; details: cited from earlier work
[12] = tested on: TyrRS; details: cited from earlier work
[13] = tested on: LysRS; details: cited from earlier work
[14] = tested on: eukaryotic LysRS; details: cited from earlier work

T1 sequence (Q9HWP3 whole entry): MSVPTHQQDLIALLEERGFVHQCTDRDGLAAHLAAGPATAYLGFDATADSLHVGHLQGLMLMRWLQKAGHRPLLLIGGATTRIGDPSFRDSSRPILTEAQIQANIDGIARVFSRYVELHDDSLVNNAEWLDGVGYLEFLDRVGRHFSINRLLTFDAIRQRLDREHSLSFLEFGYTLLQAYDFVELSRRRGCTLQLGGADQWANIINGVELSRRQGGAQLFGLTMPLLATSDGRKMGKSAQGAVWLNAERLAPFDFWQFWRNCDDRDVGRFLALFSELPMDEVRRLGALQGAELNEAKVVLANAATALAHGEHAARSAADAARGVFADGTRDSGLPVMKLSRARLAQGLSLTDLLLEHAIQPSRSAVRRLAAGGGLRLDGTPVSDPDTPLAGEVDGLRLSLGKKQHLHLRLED

Nc1ncnc2c1ncn2[C@@H]1O[C@H](COP(=O)(O)OP(=O)(O)OP(=O)(O)O)[C@@H](O)[C@H]1O [ATP]
kcat^obs for interaction with TyrRS-S [1]: 1.0 s⁻¹ | kcat^obs for interaction with TyrRS-Z [2]: 3.8 s⁻¹

O=C1Nc2ccccc2Oc2cc(N3CCc4ccccc4C3)c(S(=O)(=O)N3CCCCC3)cc21 [BCD37H06, 3-(3,4-dihydroisoquinolin-2(1H)-yl)-2-(piperidin-1-ylsulfonyl) dibenzo[b,f][1,4]oxazepin-11(10H)-one]
inhibition of cultures (MIC testing) [3]: inhibited | IC50 [4]: 24 µM | toxicity to human cell cultures [5]: failed to exhibit toxic effects at any concentrations tested | shift in the IC50 with increasing ATP concentration (competition with ATP) [6]: no shift in the IC50 | shift in the IC50 with increasing Tyr concentration (competition with Tyr) [6]: no shift in the IC50 | effectiveness against cultures (MIC testing) [7]: effective

CC(=O)N1CCc2cc(Br)c(S(=O)(=O)NCCN3CCCCC3C)cc21 (stereo not shown) [BCD38C11, 1-acetyl-5-bromo-N-[2-(2-methylpiperidin-1-yl)ethyl]indoline-6-sulfonamide]
inhibition of cultures (MIC testing) [3]: inhibited | IC50 [4]: 71 µM | toxicity to human cell cultures [5]: failed to exhibit toxic effects at any concentrations tested | Ki [6]: 5.28 µM | shift in the IC50 with increasing ATP concentration (competition with ATP) [6]: increased with increasing ATP concentrations | shift in the IC50 with increasing Tyr concentration (competition with Tyr) [6]: no change in the IC50 values | IC50 [8]: 241 µM

Cc1ccc(N2CN(CC(=O)Nc3cccc(Cl)c3)S(=O)(=O)c3cccnc32)cc1 [BCD49D09, N1-(3-chlorophenyl)-2-[4-(4-methylphenyl)-1,1-dioxo-3,4-dihydro-1λ6-pyrido[2,3-e][1,2,4]thiadiazin-2(1H)-yl] acetamide]
inhibition of cultures (MIC testing) [3]: inhibited | toxicity to human cell cultures [5]: failed to exhibit toxic effects at any concentrations tested | shift in the IC50 with increasing ATP concentration (competition with ATP) [6]: increased with increasing ATP concentrations | shift in the IC50 with increasing Tyr concentration (competition with Tyr) [6]: no change in the IC50 values

O=C(c1ccccc1)N1CCCn2cc(-c3ccc4c(c3)OCO4)nc21 [BCD54B04, [2-(1,3-benzodioxol-5-yl)-6,7-dihydroimidazo[1,2-a]pyrimidin-8(5H)-yl](phenyl) methanone]
inhibition of cultures (MIC testing) [3]: inhibited | IC50 [4]: 50 µM | toxicity to human cell cultures [5]: failed to exhibit toxic effects at any concentrations tested | shift in the IC50 with increasing ATP concentration (competition with ATP) [6]: no shift in the IC50 | shift in the IC50 with increasing Tyr concentration (competition with Tyr) [6]: no shift in the IC50 | toxicity in NIH-3T3 cell line [9]: nontoxic | effectiveness against cultures (MIC testing) [7]: effective | toxicity in HEK-293 cell line [10]: nontoxic

N[C@@H](Cc1ccc(O)cc1)C(=O)NC(C(=O)O)[C@H]1[C@H](O)[C@]2(O)CO[C@@H]([C@@H]2O)N1O (stereo partly shown) [SB-219383]
IC50 against S. aureus TyrRS [11]: low nanomolar range

COc1ccc(-c2cc(=O)c3c(O)cc(O)cc3o2)cc1 [acacetin]
effect on TyrRS [12]: inhibitory effects

C=CC1=C(C)/C(=C/c2[nH]c(Cc3[nH]c(/C=C4\NC(=O)C(C)=C4C=C)c(C)c3CCC(=O)O)c(CCC(=O)O)c2C)NC1=O [bilirubin]
inhibition of LysRS [13]: specific inhibitor of ATP binding

O=c1cc(-c2ccccc2)oc2cc(O)cc(O)c12 [chrysin]
effect on TyrRS [12]: inhibitory effects

C[C@H]1CCC[C@H](C[C@H]2Cc3cc(O)cc(O)c3C(=O)O2)O1 [cladosporin]
inhibition of eukaryotic LysRS [14]: potent ATP competitive inhibitor

O=C(O[C@@H]1Cc2c(O)cc(O)cc2O[C@@H]1c1cc(O)c(O)c(O)c1)c1cc(O)c(O)c(O)c1 [epigallocatechin, gallate]
effect on TyrRS [12]: inhibitory effects

COc1ccc(-c2oc3cc(O)cc(O)c3c(=O)c2O)cc1 [kaempferide]
effect on TyrRS [12]: inhibitory effects
